How the values were obtained:
CCRF-CEM [1] = assay: Compound was tested for the inhibition of growth of human lymphoblastic leukemia cells (CEM); type: functional; details: read-out: ID50 (the source's name)
Outline: (§1)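 CEM human lymphoblastic and L1210 murine leukemia cells were grown in culture with drug for 48 h, at concentrations up to 10 μM. The read-out was growth inhibition, given as ID50 or, where ID50 was not reached, as percent inhibition at 10 μM. Values are averages of triplicate experiments.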

[2] = biological target: Dihydrofolate reductase (Lactobacillus casei) (UniProt P00381); assay: Affinity for partially purified bacterial (Lactobacillus casei) dihydrofolate reductase; details: Lacticaseibacillus casei
[3] = biological target: T1, Dihydrofolate reductase (Mus musculus) (UniProt P00375); assay: Affinity for mammalian (L1210 mouse leukemia) dihydrofolate reductase
T1 sequence (whole entry): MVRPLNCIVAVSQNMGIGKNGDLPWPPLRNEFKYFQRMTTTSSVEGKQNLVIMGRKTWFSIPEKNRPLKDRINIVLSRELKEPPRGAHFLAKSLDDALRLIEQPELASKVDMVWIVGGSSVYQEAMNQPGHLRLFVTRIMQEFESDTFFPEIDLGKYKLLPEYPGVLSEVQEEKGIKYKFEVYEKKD
Outline: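 Partially purified DHFR from L1210 cells, diluted 8-fold in 0.1 M KH2PO4 (pH 6.2) with 0.1% BSA and 1 mM NADPH, then held on ice 5 min. Competition with [3H]MTX over serial 5-fold dilutions starting from a 6 μM solution, 5 min at 0 °C. Unbound ligand removed with Norite charcoal and the supernatant counted; ID50 (50% drop in bound label) read from a logit-log plot.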

L1210 [4] = assay: Compound was tested for the inhibition of growth of murine leukemia cells (L1210); type: functional; details: Mus musculus, read-out: ID50 (the source's name); outline: as §1
CCRF-CEM (Homo sapiens) = assay: Percent inhibition of human lymphoblastic leukemia cell growth (48h) at 10 uM
CCRF-CEM [5] = assay: Compound is tested for the inhibition of growth of human lymphoblastic leukemia cells (CEM); type: functional; details: read-out: ID50 (the source's name); outline: as §1
L1210 [6] = assay: Compound is tested for the inhibition of growth of murine leukemia cells (L1210); type: functional; details: Mus musculus, read-out: ID50 (the source's name); outline: as §1
L1210 [7] = assay: Compound is evaluated for percent increase in against L1210 leukemia in mice, at dose 15 mg/kg; type: functional; details: Mus musculus
Outline: (§2)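 B6D2F1 mice were inoculated ip with 10⁵ L1210 cells on day 0. Drug was given ip on days 1, 4 and 7 (q3d) as a suspension in 10% Tween 80 or 1:1:8 emulphor–ethanol–water, or as the disodium salt in water. The read-out was median survival of treated versus control mice (T/C, days), expressed as % increase in life span.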

L1210 [8] = assay: Compound is evaluated for percent increase in against L1210 leukemia in mice, at dose 30 mg/kg; type: functional; details: Mus musculus, L1210, dose 30 mg/kg; outline: as §2
Mus musculus [9] = assay: Compound is evaluated for activity against L1210 leukemia in mice, at dose 60 mg/kg expressed as T/C=18/9; type: functional
Outline: (§3)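 B6D2F1 mice were inoculated ip with 10^5 L1210 cells on day 0. Test agents were given ip on days 1, 4 and 7 in 10% Tween 80 or a 1:1:8 emulphor-ethanol-water suspension; MTX was given ip as the disodium salt in water. Groups were mostly five mice. Read-out was median survival of treated vs control mice (days) and % increase in life span.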

Mus musculus [10] = assay: Compound is evaluated for activity against L1210 leukemia in mice, at dose 15 mg/kg expressed as T/C=15.5/9; type: functional; outline: as §3
Mus musculus [11] = assay: Compound is evaluated for activity against L1210 leukemia in mice, at dose 30 mg/kg expressed as T/C=16.5/9; type: functional; outline: as §3
RBL-1 = assay: Compound is tested for the inhibition of growth of rat basophilic leukemia (RBL)cells; type: functional; details: read-out: ID50 (the source's name)
[12] = biological target: Dihydrofolate reductase (Lactobacillus casei) (UniProt P00381); assay: Compound is evaluated for binding to Lactobacillus casei dihydrofolate reductase using kinetic assay; details: Lacticaseibacillus casei
[13] = biological target: T1, Dihydrofolate reductase (Mus musculus); assay: Compound is evaluated for binding to L1210 mouse leukemia cells dihydrofolate reductase using ligand-binding assay
[14] = biological target: Dihydrofolate reductase (Lactobacillus casei) (UniProt P00381); assay: Compound is evaluated for binding to dihydrofolate reductase of Lactobacillus casei using kinetic assay; details: Lacticaseibacillus casei
L1210 [15] = assay: Compound is evaluated for activity against L1210 leukemia in mice, at dose 120 mg/kg; type: functional, Mus musculus; outline: as §3
L1210 [16] = assay: Compound is evaluated for activity against L1210 leukemia in mice, at dose 40 mg/kg; type: functional, Mus musculus; outline: as §3
L1210 [17] = assay: Compound is evaluated for activity against L1210 leukemia in mice, at dose 80 mg/kg; type: functional, Mus musculus; outline: as §3
L1210 [18] = assay: Compound is evaluated for percent increase in life span against L1210 leukemia in mice, at dose 80 mg/kg; type: functional; details: Mus musculus; outline: as §2
L1210 [19] = assay: Compound is evaluated for percent increase in life span against L1210 leukemia in mice, at dose 40 mg/kg; type: functional; details: Mus musculus; outline: as §2
L1210 [20] = assay: Compound is evaluated for percent increase in life span against L1210 leukemia in mice, at dose 120 mg/kg; type: functional; details: Mus musculus; outline: as §2
Mus musculus [21] = assay: Compound is evaluated for activity against L1210 leukemia in mice, at dose 40 mg/kg expressed as T/C= 13/9; type: functional; outline: as §3
Mus musculus [22] = assay: Compound is evaluated for activity against L1210 leukemia in mice, at dose 80 mg/kg expressed as T/C=19/9; type: functional; outline: as §3
Mus musculus [23] = assay: Compound is evaluated for activity against L1210 leukemia in mice, at dose 120 mg/kg expressed as T/C=23/9; type: functional; outline: as §3
L1210 [24] = assay: Compound is evaluated for activity against L1210 leukemia in mice, at dose 160 mg/kg; type: functional, Mus musculus; outline: as §3
L1210 [25] = assay: Compound is evaluated for percent increase in life span against L1210 leukemia in mice, at dose 160 mg/kg; type: functional; details: Mus musculus; outline: as §2
Mus musculus [26] = assay: Compound is evaluated for activity against L1210 leukemia in mice, at dose 80 mg/kg expressed as T/C=11/9; type: functional; outline: as §3
Mus musculus [27] = assay: Compound is evaluated for activity against L1210 leukemia in mice, at dose 160 mg/kg expressed as T/C=15/9; type: functional; outline: as §3

Chain of Dihydrofolate reductase (Lactobacillus casei) (P00381 whole entry): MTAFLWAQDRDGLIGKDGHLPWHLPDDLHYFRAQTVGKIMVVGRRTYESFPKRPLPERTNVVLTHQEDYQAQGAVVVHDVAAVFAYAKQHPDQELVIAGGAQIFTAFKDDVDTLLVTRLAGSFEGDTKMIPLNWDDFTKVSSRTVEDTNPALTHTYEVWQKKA

IC50 (CCRF-CEM [1]) [µM] | ID50 [2] [µM] | ID50 [3] [µM] | IC50 (L1210 [4]) [µM] | SMILES | inhibition at 10 µM (CCRF-CEM (Homo sapiens)) [%] | IC50 (CCRF-CEM [5]) [µM] | IC50 (L1210 [6]) [µM] | ID50 [12] [µM] | ID50 [13] [µM] | MTX equivalent (L1210 [17]) [mg/kg] | ILS at 80 mg/kg (L1210 [18]) [%] | other results
> 10 | 0.31 | 0.011 | > 10 | CC(NC(=O)CCC(NC(=O)c1ccc(N(C)Cc2cnc3nc(N)nc(N)c3n2)cc1)C(=O)NC(C)c1ccccc1)c1ccccc1 (stereo not given) | 25 |  |  |  |  |  |  | 
 |  |  |  | CN(Cc1cnc2nc(N)nc(N)c2n1)c1ccc(C(=O)N[C@@H](CCC(=O)O)C(=O)O)cc1 [METHOTREXATE] |  | 0.003 | 0.01 |  |  |  |  | ILS at 15 mg/kg (L1210 [7]): 72%; ILS at 30 mg/kg (L1210 [8]): 83%; Median T/C (Mus musculus [9]): 18 days; Median T/C (Mus musculus [10]): 15.5 days; Median T/C (Mus musculus [11]): 16.5 days; IC50 (RBL-1): 0.003 µM
7.6 |  |  | 0.69 | CN(Cc1cnc2nc(N)nc(N)c2n1)c1ccc(C(=O)NC(CCC(=O)N(Cc2ccccc2)Cc2ccccc2)C(=O)N(Cc2ccccc2)Cc2ccccc2)cc1 (stereo not given) |  |  |  | 0.86 | 0.53 |  |  | 
6.4 | 0.44 | 0.026 | 9.4 | CN(Cc1ccccc1)C(=O)CCC(NC(=O)c1ccc(N(C)Cc2cnc3nc(N)nc(N)c3n2)cc1)C(=O)N(C)Cc1ccccc1 (stereo not given) |  |  |  |  |  |  |  | 
 |  |  |  | CN(Cc1cnc2nc(N)nc(N)c2n1)c1ccc(C(=O)NC(CCC(=O)Nc2ccccc2)C(=O)Nc2ccccc2)cc1 (stereo not given) |  | 3.3 | 0.41 |  | 0.074 | 60 | 111 | ID50 [14]: 1.1 µM; MTX equivalent (L1210 [15]): 90 mg/kg; MTX equivalent (L1210 [16]): 30 mg/kg; ILS at 40 mg/kg (L1210 [19]): 44%; ILS at 120 mg/kg (L1210 [20]): 155%; Median T/C (Mus musculus [21]): 13 days; Median T/C (Mus musculus [22]): 19 days; Median T/C (Mus musculus [23]): 23 days
 |  |  |  | COc1ccc(CNC(=O)CCC(NC(=O)c2ccc(N(C)Cc3cnc4nc(N)nc(N)c4n3)cc2)C(=O)NCc2ccc(OC)cc2)cc1 (stereo not given) | 44 | > 10 | 8.2 | 0.4 | 0.13 | 64 | 22 | MTX equivalent (L1210 [24]): 128 mg/kg; ILS at 160 mg/kg (L1210 [25]): 66%; Median T/C (Mus musculus [26]): 11 days; Median T/C (Mus musculus [27]): 15 days

Source: ChEMBL document CHEMBL1121831 (1981)
